Assay outcomes: PubChem, several laboratories
CHOP UPR activ – activators of apoptotic CHOP UPR arm, primary screen, cell-based, CHO-CHOP luciferase reporter, luminescence, uHTS | activation, % at 10 µM | UPR activation; percent of tunicamycin response over DMSO baseline | 330,000 compounds, 0.34% hits;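 active = at 10 µM dose, activation of 40% or more, normalized to positive control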;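 also: 100% = tunicamycin at 10 µg/mL and 0% = DMSO alone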
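Test system: CHO-CHOP cells, stable luciferase reporter of PERK-eIF2a-CHOP signalling | Quantity: 500 CHO-CHOP cells per well | Buffer or medium: F12 plus 10% serum | Compound dosing: 10 µM single point, 0.5% DMSO | Schedule: 6 h compound treatment, 37 °C | Signal: Luciferase luminescence | Control set: Tunicamycin high control, DMSO low control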
CHOP inh – inhibitors of CHOP promoter induction, primary screen, cell-based, unfolded protein response, luciferase reporter. inhibition, % at 10 µM. AID 2732, 2010. CHO-K1 CHOP-promoter luciferase, tunicamycin-induced, 15-18 h. 220,000 compounds, 3.8% hits;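 active = compounds that reduced the stress-induced luciferase reporter signal by more than about 70% of percent inhibition, limit read from the data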;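 also: 0% = tunicamycin plus vehicle and 100% = wells without tunicamycin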
XBP1 UPR activ – activators of adaptive XBP1 UPR arm, primary screen, cell-based, CHO-XBP1 luciferase reporter, luminescence, uHTS; IRE1-XBP1 UPR activation; percent of tunicamycin response, DMSO as zero; activation, % at 20 µM; 330,000 compounds, 0.33% hits;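 active = versus positive control, 20 µM dose yields 30% or more activation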;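 also: 100% = tunicamycin at 10 µg/mL and 0% = DMSO only wells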
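assay system = CHO-XBP1 luciferase reporter cells | amount = 1000 cells/well | buffer or medium = F12 plus 10% FBS | compound dosing = single point, 20 µM final compound, 1% DMSO | incubation = 16-18 h cell attachment at 37 °C, then 6 h compound exposure | detection = Steady-Glo luminescence read | controls = tunicamycin 10 µg/mL and vehicle-only wells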
TLR4 MyD88 comp – inhibitors of TLR4-MyD88 association in cells, primary screen, cell-based, HeLa CL3-4, BLA complementation, FRET ratio; Toll-like receptor 4 (Homo sapiens) + Myeloid differentiation primary response protein …; HeLa CL3-4 TLR4/MyD88 BLA complementation; inhibition, % at 8.4 µM; 200,000 compounds, 0.18% hits; AID 861, 2007; in the data active = inhibition above about 25%;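 also: 0% = vehicle and 100% = reference inhibitor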
NOD2-RIPK2 inh – NOD2-RIPK2 binding disruptors in cells, primary screen, fluorescence, CHO cells, BLA complementation | 360,000 compounds, 0.38% hits | AID 624267, 2012 | CCF4 ratio | inhibition, % at 4.98 µM | Receptor-interacting serine/threonine-protein kinase 2 (Homo sapiens), O43353; in the data active = inhibition above about 21%;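 also: 0% = vehicle only and 100% = reference blocker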
TLR9-MyD88 block – inhibitors of TLR9-MyD88 association in cells, primary screen, cell-based, CHO, BLA complementation, fluorescence; CCF4 FRET ratio; inhibition, % at 4.98 µM; 340,000 compounds, 0.21% hits; AID 504734, 2011;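 active = inhibition above the mean over all tested compounds plus 3 SD, cut at about 21% in these data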;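 also: 0% = DMSO only wells and 100% = clavulanate BLA inhibitor control wells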
Starred values were filed as active, the others as inactive; / = not tested or not shown. The full list was thinned out, with hits kept by preference.

SMILES	CHOP UPR activ	CHOP inh	XBP1 UPR activ	TLR4 MyD88 comp	NOD2-RIPK2 inh	TLR9-MyD88 block
Clc1ccc(CSc2nnc(-c3ccccn3)n2Cc2ccco2)c(Cl)c1	0	82*	-1	-9	12	4
CC1(NC(=S)N(CCO)CCO)CCS(=O)(=O)C1 (stereo not drawn)	6	16	-2	-5	6	-1
CCCC1CCC(c2ccc(/C(N)=N/O)cc2)CC1 (stereo not drawn)	3	81*	4	8	4	-3
CC(C)c1ccc(OCCCCCN2CCOCC2)cc1	3	/	1	/	0	-3
COc1cc(C(=O)COC(=O)c2cnc(C)cn2)ccc1OC(F)F	1	/	-5	/	4	-9
O=C(NC1=NCCS1)C1COc2ccccc2O1 (stereo not drawn)	-11	76*	-7	0	-4	8
CCOc1cccc(-c2cc(-c3n[nH]c(=S)n3CC)c3ccccc3n2)c1	2	87*	4	5	14	8
CCSc1nnc(NC(=O)C2CCCCC2C(=O)O)s1 (stereo not drawn)	-1	14	1	4	-3	6
CCc1nc(Nc2ccc(OC)c(OC)c2)c2nnn(Cc3ccccc3Cl)c2n1	1	91*	5	-1	7	0
CNCC(O)COc1cccc(OC)c1 (stereo not drawn)	0	-25	-1	-11	-1	-6
Cc1ccc(S(=O)(=O)N/N=C2/CCCCC2C2CCCCC2)cc1[N+](=O)[O-] (stereo not drawn)	-1	79*	-2	1	-9	0
COc1cc(C(=O)N/C(=C/c2ccc(F)cc2)C(=O)NC(C(=O)O)c2ccccc2)cc(OC)c1OC (stereo not drawn)	1	/	-1	/	1	-3
CC(SC1=NCCS1)C(=O)Nc1nnc(-c2ccc(Cl)cc2)s1 (stereo not drawn)	10	87*	-3	-8	1	-8
O=C1CCCc2[nH]c3cccc(/C(=C/c4ccccc4)c4ccccc4)c3c21	-1	/	2	/	-4	7
COc1ccc(OC)c(NC(=O)CSc2nnc(-c3cnccn3)n2C)c1	2	/	-2	/	-4	7
Cc1cc(C)c(S(=O)(=O)N2CCCOC2CNC(=O)C(=O)NCc2ccco2)c(C)c1 (stereo not drawn)	0	9	0	-11	-3	9
O=C(N=C1c2ccccc2CN1c1ccc(F)c(Cl)c1)c1cccnc1Cl	3	0	1	-9	/	/
C/C(=N\N=C(c1ccccc1)c1ccccc1)c1cccs1	3	33	-2	11	-7	-6
C=CCNC(=S)NNc1nc2c(c(=O)[nH]1)C1(CCCC1)Cc1ccccc1-2	0	32	2	-7	-10	3
COCCc1ccc(OC2(C)CCN(Cc3cccc(OCOC)c3)C2)cc1 (stereo not drawn)	/	/	/	/	-3	/
N#C/C(=C\c1ccco1)C(=O)NCc1ccccc1	1	-24	1	16	0	5
O=c1cc(O)c2c(=O)n(C3CCCCC3)c3ccccc3c2o1	0	72*	7	5	1	-4
CCC(CC)NC(=O)COC(=O)c1ccc(OCC(=O)Nc2ccccc2OC)c(OC)c1	2	82*	18	6	-11	-2
CCC(=O)NC(c1ccccc1Cl)c1c(O)ccc2ccccc12 (stereo not drawn)	-1	20	-4	4	1	0
Cc1c(N=Nc2c(-c3ccc([N+](=O)[O-])cc3)[nH]n(C(N)=S)c2=O)cccc1[N+](=O)[O-]	/	106*	/	-19	-5	10
SMILES	CHOP UPR activ	CHOP inh	XBP1 UPR activ	TLR4 MyD88 comp	NOD2-RIPK2 inh	TLR9-MyD88 block
Cc1ccccc1Nc1nc(N)nc(-c2oc3ccccc3c2C)n1	7	26	-3	/	-4	/
Cc1ccc(N(CC(O)Cn2c3ccccc3c3ccccc32)S(C)(=O)=O)c(C)c1 (stereo not drawn)	-2	85*	-4	0	-9	-4
CC1=NC(C(F)(F)F)(C(F)(F)F)C2=C(CC(C)(C)CC2=O)N1Cc1ccco1	1	37	2	1	-45	9
COc1ccc(C(=O)/C=C/c2cn(CN3CCN(C)CC3)c3ccccc23)cc1	3	28	3	18	21*	12
Cn1c(=O)c2c(nc(SCCCO)n2Cc2ccccc2Cl)n(C)c1=O	-1	15	-1	-9	-9	7
COc1ccccc1N1CCN(c2ccc(-c3ccccc3)nn2)CC1	-5	79*	-5	5	15	-1
COC/C=C/C1=CC2=CC(=O)C(C)(OC(=O)c3ccco3)C(=O)C2=CO1 (stereo not drawn)	5	-23	1	/	/	/
Fc1ccc(CCNC(=S)Nc2ccc(F)c(Cl)c2)cc1	-1	90*	-2	-4	0	14
COc1ccc(C(=O)N[C@H](C(=O)NCc2cccs2)C(C)C)cc1	-1	17	2	0	-3	-23
C=CCc1ccccc1OCC(O)CN1CCN(c2ccc(C)cc2)CC1 (stereo not drawn)	2	79*	-3	16	-6	-1
OC[C@@H]1CN(Cc2ccncc2)C[C@H](n2cnc3c(NCc4ccncc4)ncnc32)O1	/	/	/	/	-10	/
Oc1ccccc1Oc1c(F)c(F)nc(N2CCCC2)c1F	-1	94*	4	-3	4	4
Cc1cc2oc(=O)cc(CN3CCC(C)CC3)c2cc1Cl	9	85*	4	-5	3	-2
CC(=O)Nc1ccc(S(=O)(=O)Nc2nc3ccccc3nc2Nc2cccc(O)c2)cc1	1	16	-3	/	10	-6
CCCN(CC(=O)Nc1cc(Cl)cc(Cl)c1)CC(=O)Nc1ccc(F)c(F)c1F	3	76*	-2	7	3	-13
CCc1nc(N)c(C#N)c(-c2ccc(F)cc2)c1C	-2	6	-2	-2	2	8
CCCN(CCC)S(=O)(=O)c1ccc(C(=O)Nc2nc3c(s2)CCc2ccccc2-3)cc1	16	78*	14	18	-1	-9
CCOC(=O)NC(=O)CSc1nc2ccccc2[nH]1	1	1	0	8	1	0
CCN(CC)C(=O)N1c2ccccc2CC(N(CC)CC)c2ccccc21 (stereo not drawn)	0	85*	-3	-1	5	0
CCCCCCn1c(CN2CCC(C)CC2)nc2c1c(=O)n(C)c(=O)n2C	-1	76*	-4	-12	9	9
CCN(CC)CC(=O)Nc1sc(C)cc1C(=O)c1ccccc1	-1	/	-2	/	-9	2
